Numbering of substitutions follows the chain as printed. Active and inactive are the calls of the source. No cut-off for these calls is given here.
What was measured:
[1] = system: T1, Monoglyceride lipase (Homo sapiens), Q99685 [C208A,C242A]; assay: Inhibition of human MAGL C208A/C242A mutant expressed in Escherichia coli
T1 sequence (whole entry): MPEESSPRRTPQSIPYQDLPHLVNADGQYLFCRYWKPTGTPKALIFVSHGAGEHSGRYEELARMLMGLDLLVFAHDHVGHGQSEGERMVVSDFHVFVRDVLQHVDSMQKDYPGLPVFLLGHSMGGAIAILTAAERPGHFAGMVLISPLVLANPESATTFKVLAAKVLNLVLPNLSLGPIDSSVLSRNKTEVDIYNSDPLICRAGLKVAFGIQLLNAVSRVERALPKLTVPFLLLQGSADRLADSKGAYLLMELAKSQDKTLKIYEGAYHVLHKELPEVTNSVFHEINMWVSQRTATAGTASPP
Outline: (§1)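 Homogenates of E. coli expressing wild-type or C201A, C208A, C242A or C208A/C242A mutant MAGL used as enzyme source in the [3H]-2-OG hydrolysis assay; n = 3 in duplicate.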

[2] = system: T2, Monoglyceride lipase (Homo sapiens), Q99685 [C201A]; assay: Inhibition of human MAGL C201A mutant expressed in Escherichia coli; outline: as §1
T2 sequence (whole entry): T1 sequence (whole entry) with C201A, A208C, A242C

[3] = system: T3, Monoglyceride lipase (Homo sapiens), Q99685 [C242A]; assay: Inhibition of human MAGL C242A mutant expressed in Escherichia coli; outline: as §1
T3 sequence (whole entry): T1 sequence (whole entry) with A208C

[4] = system: T1, Monoglyceride lipase (Homo sapiens), Q99685 [C208A,C242A]; assay: Inhibition of human MAGL C208A/C242A mutant expressed in Escherichia coli in presence of DTT
[5] = target: T4, Monoglyceride lipase (Homo sapiens) (UniProt Q99685); assay: Irreversible inhibition of MAGL at 10^-8.5 M measured after 300 times dilution
T4 sequence (whole entry): T1 sequence (whole entry) with A208C, A242C
Outline: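 Pure MAGL (105 ng, 20 μL) incubated 30 min at room temperature with inhibitor at 10−3 to 10−6 M or DMSO, then diluted 300-fold in Tris pH 8.0; after 15 min, aliquot assayed with [3H]-2-OG by standard protocol; same nominal post-dilution concentrations also assayed directly; percent of control, one-way ANOVA with Dunnett's test.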

- inhibition [1]: inactive
- inhibition [2]: Active
- inhibition [3]: inactive
- inhibition [4]: Active
- inhibition [5]: Active
Compound: CC(C)(C)c1ccc(CN2CCN(C(=S)Sc3ccc([N+](=O)[O-])cc3[N+](=O)[O-])CC2)cc1
